Tests used:
[1] = test system: HeLa; assay: Estrogenic activity in human HeLa cells assessed as ERbeta gene transcriptional activity at 10 nM after 24 hrs by RT-PCR relative to 17-beta-estradiol; type: functional
Outline: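 Steroid-depleted HeLa cells (24 h in phenol red-free DMEM, 5% charcoal-stripped FBS) treated 24 h with compound at 10^-8 M final. 17β-Estradiol at 10^-8 M was the positive control and 0.01% DMSO the negative. RNA isolated and converted to cDNA. ERβ PCR: 32 cycles (94 °C 30 s, 56 °C 30 s, 72 °C 30 s), final extension 7 min.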

[2] = test system: HeLa; assay: Estrogenic activity in human HeLa cells assessed as Bcl-xL gene transcriptional activity at 10 nM after 24 hrs by RT-PCR relative to 17-beta-estradiol; type: functional
Outline: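 HeLa cells grown in DMEM with 5% FBS (37 °C, 5% CO2, 24 h), then moved to phenol red-free DMEM with 5% charcoal-stripped FBS for 24 h. Exposed to 10^-8 M compound (final) for 24 h. Controls: 10^-8 M 17β-estradiol, 0.01% DMSO. Total RNA extracted, reverse transcribed. Bcl-xL PCR: 28 cycles (94 °C 30 s, 60 °C 30 s, 72 °C 30 s), same profile as HPRT.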

Row | Compound | Activity [1] | Activity [2]
1 | O=C(/C=C/c1ccc(O)cc1)CCCCc1ccccc1 | 70.33% | 74.41%
2 | O=C(/C=C/C=C/c1ccccc1)CCc1ccc(O)cc1 | 87.75% | 74.54%
3 | Oc1ccc(CC[C@@H](O)CC/C=C/c2ccccc2)cc1 | 52.5% | 57.73%
4 | Oc1ccc(CC[C@@H](O)CC/C=C/c2ccccc2)cc1O | 51.5% | 45.98%
5 | CO[C@@H](CC/C=C/c1ccccc1)CCc1ccccc1 | 74.97% | 72.5%
6 | CC(=O)O[C@@H](/C=C/C=C/c1ccccc1)CCc1ccccc1 | 58.36% | 47.96%
7 | CC(=O)Oc1ccc(CCC(=O)CC/C=C/c2ccccc2)cc1 | 84% | 75.3%
8 | CC(=O)Oc1ccc(CCC(=O)/C=C/C=C/c2ccccc2)cc1 | 68.45% | 49.82%
9 | COc1ccc(CCC(=O)CC/C=C/c2ccccc2)cc1 | 58.51% | 71.4%
10 | COc1ccc(CCC(=O)/C=C/C=C/c2ccccc2)cc1 | 72% | 76.77%
11 | C(=C\C=C\c1ccccc1)/C=C/Cc1ccccc1 | 76.46% | 77.5%
12 | O[C@@H](CC/C=C/c1ccccc1)CCc1ccccc1 | 42.48% | 52.85%
13 | O=C(/C=C/C=C/c1ccccc1)CCc1ccccc1 | 33.72% | 43.97%
14 | O[C@@H](/C=C/C=C/c1ccccc1)CCc1ccccc1 | 75.42% | 62.51%
15 | O=C(CC/C=C/c1ccccc1)CCc1ccc(O)cc1 | 90.56% | 78.51%
16 | O[C@@H](CCCCc1ccccc1)CCc1ccccc1 | 37.03% | 40%
17 | O=C(CCCCc1ccccc1)CCc1ccccc1 | 57.5% | 42.18%
18 | O=C(CC/C=C/c1ccccc1)CCc1ccccc1 | 85.45% | 74.3%
19 | O=C(/C=C/CCc1ccccc1)CCc1ccc(O)cc1 | 50.86% | 47.08%
20 | CC(=O)O[C@@H](CCCCc1ccccc1)CCc1ccccc1 | 58.97% | 55%
21 | CC(=O)O[C@@H](CC/C=C/c1ccccc1)CCc1ccccc1 | 75.5% | 71.06%
22 | O=c1c(-c2ccc(O)cc2)coc2cc(O)cc(O)c12 [GENISTEIN] | 75.51% | 72.85%
